According to ChEMBL document CHEMBL1143202:
Activity calls are given as the source filed them. The rule behind the calls is not given here.

What was measured:
[1] = organism: Rattus norvegicus; test: Effect on respiratory control coefficient in Wistar Albino rat liver mitochondria at 25 uM in presence of sodium glutamate relative to control; assay type: functional
Outline: (§1)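 Isolated rat liver mitochondria respiring on glutamate or succinate as substrate; oxygen consumption recorded. State 3 is the rate after ADP addition and state 4 the rate after ADP is exhausted. The respiratory control coefficient (RCC) and ADP/O ratio were determined in the same runs. Flavone tested across 25–200 μM.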

[2] = tested on: Liver; test: Reduction of cytochrome c in rat liver mitochondria in presence of EDTA at 200 uM; assay type: functional
[3] = organism: Rattus norvegicus; test: Effect on ADP/O ratio in Wistar Albino rat liver mitochondria at 75 uM in presence of sodium glutamate relative to control; assay type: functional; outline: as §1
[4] = organism: Rattus norvegicus; test: Effect on oxygen consumption rate in Wistar Albino rat liver mitochondria assessed as inhibition in state 4 respiration at 50 uM in presence of sodium glutamate relative to control; assay type: functional; design: scale not given: the % may be the effect or the level left; outline: as §1
[5] = organism: Rattus norvegicus; test: Inhibition of succinate oxidase in Wistar Albino rat liver mitochondria at 100 uM relative to control; design: scale not given: the % may be the effect or the level left
[6] = organism: Rattus norvegicus; test: Inhibition of succinate oxidase in Wistar Albino rat liver mitochondria at 50 uM relative to control; design: scale not given: the % may be the effect or the level left
[7] = organism: Rattus norvegicus; test: Inhibition of NADH-cytochrome c reductase in Wistar Albino rat liver mitochondria at 50 uM relative to control; design: scale not given: the % may be the effect or the level left
[8] = organism: Rattus norvegicus; test: Effect on respiratory control coefficient in Wistar Albino rat liver mitochondria at 75 uM in presence of sodium glutamate relative to control; assay type: functional; outline: as §1
[9] = organism: Rattus norvegicus; test: Inhibition of ATPase in Wistar Albino rat livers intact mitochondria at 200 uM in presence of FCCP relative to control; design: scale not given: the % may be the effect or the level left
[10] = organism: Rattus norvegicus; test: Inhibition of NADH-cytochrome c reductase in Wistar Albino rat liver mitochondria at 25 uM relative to control; design: scale not given: the % may be the effect or the level left
[11] = tested on: Liver; test: Reduction of cytochrome c in rat liver mitochondria in presence of catalase at 200 uM; assay type: functional; design: scale not given: the % may be the effect or the level left
[12] = organism: Rattus norvegicus; test: Inhibition of succinate dehydrogenase in Wistar Albino rat liver mitochondria at 200 uM relative to control; design: scale not given: the % may be the effect or the level left
[13] = organism: Rattus norvegicus; test: Inhibition of succinate-cytochrome c reductase in Wistar Albino rat liver mitochondria at 75 uM relative to control; design: scale not given: the % may be the effect or the level left
[14] = organism: Rattus norvegicus; test: Effect on respiratory control coefficient in Wistar Albino rat liver mitochondria at 25 uM in presence of succinate relative to control; assay type: functional; outline: as §1
[15] = organism: Rattus norvegicus; test: Effect on oxygen consumption rate in Wistar Albino rat liver mitochondria assessed as inhibition in state 4 respiration at 25 uM in presence of succinate relative to control; assay type: functional; design: scale not given: the % may be the effect or the level left; outline: as §1
[16] = organism: Rattus norvegicus; test: Effect on respiratory control coefficient in Wistar Albino rat liver mitochondria at 50 uM in presence of sodium glutamate relative to control; assay type: functional; outline: as §1
[17] = organism: Rattus norvegicus; test: Inhibition of NADH-cytochrome c reductase in Wistar Albino rat liver mitochondria at 200 uM relative to control; design: scale not given: the % may be the effect or the level left
[18] = organism: Rattus norvegicus; test: Effect on oxygen consumption rate in Wistar Albino rat liver mitochondria assessed as inhibition in state 4 respiration at 100 uM in presence of succinate relative to control; assay type: functional; design: scale not given: the % may be the effect or the level left; outline: as §1
[19] = organism: Rattus norvegicus; test: Effect on ADP/O ratio in Wistar Albino rat liver mitochondria at 75 uM in presence of succinate relative to control; assay type: functional; outline: as §1
[20] = organism: Rattus norvegicus; test: Effect on oxygen consumption rate in Wistar Albino rat liver mitochondria assessed as inhibition in state 4 respiration at 50 uM in presence of succinate relative to control; assay type: functional; design: scale not given: the % may be the effect or the level left; outline: as §1
[21] = organism: Rattus norvegicus; test: Inhibition of succinate oxidase in Wistar Albino rat liver mitochondria at 200 uM relative to control; design: scale not given: the % may be the effect or the level left
[22] = organism: Rattus norvegicus; test: Effect on respiratory control coefficient in Wistar Albino rat liver mitochondria at 100 uM in presence of succinate relative to control; assay type: functional; outline: as §1
[23] = organism: Rattus norvegicus; test: Inhibition of ATPase in Wistar Albino rat livers disrupted mitochondria at 25 uM relative to control; design: scale not given: the % may be the effect or the level left
[24] = organism: Rattus norvegicus; test: Effect on respiratory control coefficient in Wistar Albino rat liver mitochondria at 75 uM in presence of succinate relative to control; assay type: functional; outline: as §1
[25] = organism: Rattus norvegicus; test: Inhibition of cytochrome c oxidase in Wistar Albino rat liver mitochondria at 50 uM relative to control; design: scale not given: the % may be the effect or the level left
[26] = organism: Rattus norvegicus; test: Inhibition of cytochrome c oxidase in Wistar Albino rat liver mitochondria at 200 uM relative to control; design: scale not given: the % may be the effect or the level left
[27] = organism: Rattus norvegicus; test: Inhibition of ATPase in Wistar Albino rat livers intact mitochondria at 200 uM relative to control; design: scale not given: the % may be the effect or the level left
[28] = organism: Rattus norvegicus; test: Effect on oxygen consumption rate in Wistar Albino rat liver mitochondria assessed as inhibition in state 3 respiration at 100 uM in presence of succinate relative to control; assay type: functional; design: scale not given: the % may be the effect or the level left; outline: as §1
[29] = organism: Rattus norvegicus; test: Effect on ADP/O ratio in Wistar Albino rat liver mitochondria at 25 uM in presence of sodium glutamate relative to control; assay type: functional; outline: as §1
[30] = organism: Rattus norvegicus; test: Inhibition of succinate oxidase in Wistar Albino rat liver mitochondria at 75 uM relative to control; design: scale not given: the % may be the effect or the level left
[31] = organism: Rattus norvegicus; test: Inhibition of cytochrome c oxidase in Wistar Albino rat liver mitochondria at 100 uM relative to control; design: scale not given: the % may be the effect or the level left
[32] = organism: Rattus norvegicus; test: Effect on oxygen consumption rate in Wistar Albino rat liver mitochondria assessed as inhibition in state 3 respiration at 75 uM in presence of succinate relative to control; assay type: functional; design: scale not given: the % may be the effect or the level left; outline: as §1
[33] = organism: Rattus norvegicus; test: Inhibition of succinate-cytochrome c reductase in Wistar Albino rat liver mitochondria at 200 uM relative to control; design: scale not given: the % may be the effect or the level left
[34] = organism: Rattus norvegicus; test: Inhibition of NADH dehydrogenase in Wistar Albino rat liver mitochondria at 200 uM relative to control; design: scale not given: the % may be the effect or the level left
[35] = organism: Rattus norvegicus; test: Inhibition of succinate dehydrogenase in Wistar Albino rat liver mitochondria at 100 uM relative to control; design: scale not given: the % may be the effect or the level left
[36] = organism: Rattus norvegicus; test: Inhibition of ATPase in Wistar Albino rat livers intact mitochondria at 100 uM relative to control; design: scale not given: the % may be the effect or the level left
[37] = organism: Rattus norvegicus; test: Effect on oxygen consumption rate in Wistar Albino rat liver mitochondria assessed as inhibition in state 3 respiration at 25 uM in presence of succinate relative to control; assay type: functional; design: scale not given: the % may be the effect or the level left; outline: as §1
[38] = tested on: Liver; test: Reduction of cytochrome c in rat liver mitochondria in presence of deferoxamine at 200 uM; assay type: functional
[39] = organism: Rattus norvegicus; test: Inhibition of succinate oxidase in Wistar Albino rat liver mitochondria at 25 uM relative to control; design: scale not given: the % may be the effect or the level left
[40] = organism: Rattus norvegicus; test: Inhibition of succinate dehydrogenase in Wistar Albino rat liver mitochondria at 25 uM relative to control; design: scale not given: the % may be the effect or the level left
[41] = organism: Rattus norvegicus; test: Inhibition of ATPase in Wistar Albino rat livers intact mitochondria at 50 uM relative to control; design: scale not given: the % may be the effect or the level left

SMILES: COc1c(O)cc2oc(-c3ccc(O)c(O)c3)cc(=O)c2c1O
- Activity [1]: 73%
- Activity [2]: Active
- Activity [3]: 90.6%
- Activity [4]: 102%
- Activity [5]: 77%
- Activity [6]: 83%
- Activity [7]: 45%
- Activity [8]: 40.9%
- Activity [9]: 102%
- Activity [10]: 54%
- Activity [11]: 15%
- Activity [12]: 51%
- Activity [13]: 12%
- Activity [14]: 76.4%
- Activity [15]: 106%
- Activity [16]: 66.5%
- Activity [17]: 19%
- Activity [18]: 132%
- Activity [19]: 81.6%
- Activity [20]: 109%
- Activity [21]: 77%
- Activity [22]: 36.8%
- Activity [23]: 103%
- Activity [24]: 52.9%
- Activity [25]: 104%
- Activity [26]: 82%
- Activity [27]: 101%
- Activity [28]: 45.4%
- Activity [29]: 92.8%
- Activity [30]: 86%
- Activity [31]: 96%
- Activity [32]: 51.2%
- Activity [33]: 18%
- Activity [34]: 39%
- Activity [35]: 50%
- Activity [36]: 97%
- Activity [37]: 83%
- Activity [38]: inactive
- Activity [39]: 87%
- Activity [40]: 71%
- Activity [41]: 94%
